Data reported in paper PMC3957490 (Neuron, 2014).

Columns and labels:
Type in all cases: cell-based
[1] = biological target: T1, 2AC1/2AC2 (tagged GluN1/GluN2A) (Rattus norvegicus, UniProt P35439+Q00959); assay: two-electrode voltage clamp, Xenopus oocytes
Procedure, shortened: (§1)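 Oocytes injected with about 10 ng total cRNA of rat GluN1-1a plus wild-type or C1/C2-tagged GluN2 (tagged at 1:6:6); two-electrode voltage clamp. GluN2A-selective antagonists: 100 μM glutamate + 3 μM glycine. Divalent metal inhibitor: 50 μM glutamate + 50 μM glycine, −20 mV, kept below 300 nM, pH 7.3 (also 7.8, 6.8). GluN2B-selective antagonists: 100 μM glutamate + 50 μM glycine, −40 mV. IC50 from fitted concentration-response data, mean ± SEM over N oocytes.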

[2] = biological target: T2, wt 2A/2A (wild type GluN1/GluN2A) (Rattus norvegicus, UniProt P35439+Q00959); assay: two-electrode voltage clamp, Xenopus oocytes
Procedure, shortened: as §1

[3] = biological target: T3, 2AC1/2BAC2 (GluN1/GluN2A/GluN2B triheteromer) (Rattus norvegicus, UniProt P35439+Q00959+Q00960); assay: two-electrode voltage clamp, Xenopus oocytes
[4] = biological target: 2BAC1/2BAC2 (tagged GluN1/GluN2B with GluN2A CTD) (Rattus norvegicus, UniProt P35439+Q00960); assay: whole-cell patch clamp, HEK293 cells; settings: agonist; […] glutamate, […] glycine
[5] = biological target: T1, 2AC1/2AC2 (tagged GluN1/GluN2A); assay: whole-cell patch clamp, HEK293 cells; settings: agonist; […] glutamate, […] glycine
[6] = biological target: wt 2B/2B (wild type GluN1/GluN2B) (Rattus norvegicus, UniProt P35439+Q00960); assay: whole-cell patch clamp, HEK293 cells; settings: agonist; […] glutamate, […] glycine
[7] = biological target: T3, 2AC1/2BAC2 (GluN1/GluN2A/GluN2B triheteromer); assay: whole-cell patch clamp, HEK293 cells; settings: agonist; […] glutamate, […] glycine
[8] = biological target: T2, wt 2A/2A (wild type GluN1/GluN2A); assay: whole-cell patch clamp, HEK293 cells; settings: agonist; […] glutamate, […] glycine

T1 sequence (Q00959 23-1464, other chains not shown): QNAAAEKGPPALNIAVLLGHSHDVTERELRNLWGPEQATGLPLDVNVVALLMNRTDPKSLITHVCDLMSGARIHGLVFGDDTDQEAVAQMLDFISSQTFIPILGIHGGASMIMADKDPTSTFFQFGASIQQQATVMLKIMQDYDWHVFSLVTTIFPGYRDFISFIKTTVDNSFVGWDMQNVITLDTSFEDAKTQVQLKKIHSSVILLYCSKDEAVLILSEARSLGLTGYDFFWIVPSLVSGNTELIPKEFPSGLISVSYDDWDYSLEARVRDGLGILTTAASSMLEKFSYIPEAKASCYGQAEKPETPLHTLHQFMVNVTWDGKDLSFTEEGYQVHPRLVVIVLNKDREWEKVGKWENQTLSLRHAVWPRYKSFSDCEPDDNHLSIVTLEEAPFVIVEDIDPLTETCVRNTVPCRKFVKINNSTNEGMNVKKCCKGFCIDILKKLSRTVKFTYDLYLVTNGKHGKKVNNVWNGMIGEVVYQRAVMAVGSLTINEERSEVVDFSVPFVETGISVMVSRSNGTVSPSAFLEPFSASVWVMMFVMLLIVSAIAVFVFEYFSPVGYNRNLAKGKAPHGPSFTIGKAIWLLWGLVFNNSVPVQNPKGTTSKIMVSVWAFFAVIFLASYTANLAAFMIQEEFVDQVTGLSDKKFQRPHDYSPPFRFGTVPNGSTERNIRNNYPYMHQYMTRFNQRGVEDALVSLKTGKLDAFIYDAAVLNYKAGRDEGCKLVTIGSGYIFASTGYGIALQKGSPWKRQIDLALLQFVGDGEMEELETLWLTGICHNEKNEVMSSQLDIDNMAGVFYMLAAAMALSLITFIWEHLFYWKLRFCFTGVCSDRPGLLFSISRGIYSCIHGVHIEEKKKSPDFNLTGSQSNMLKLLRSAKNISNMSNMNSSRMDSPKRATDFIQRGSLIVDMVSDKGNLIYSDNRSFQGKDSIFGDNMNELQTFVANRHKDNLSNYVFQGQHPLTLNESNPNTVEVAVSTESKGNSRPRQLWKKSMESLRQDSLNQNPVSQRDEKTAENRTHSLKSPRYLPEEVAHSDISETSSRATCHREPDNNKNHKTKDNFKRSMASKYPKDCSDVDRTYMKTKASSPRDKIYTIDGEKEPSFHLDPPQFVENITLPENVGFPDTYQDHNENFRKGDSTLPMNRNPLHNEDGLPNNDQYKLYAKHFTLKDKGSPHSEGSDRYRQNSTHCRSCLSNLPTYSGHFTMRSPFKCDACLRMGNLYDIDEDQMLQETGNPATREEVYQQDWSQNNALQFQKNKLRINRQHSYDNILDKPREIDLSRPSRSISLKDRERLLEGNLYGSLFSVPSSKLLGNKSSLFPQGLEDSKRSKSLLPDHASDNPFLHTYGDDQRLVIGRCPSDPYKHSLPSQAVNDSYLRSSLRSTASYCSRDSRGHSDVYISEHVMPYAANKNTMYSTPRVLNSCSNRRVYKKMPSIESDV
T3 sequence (Q00959 23-1464, other chains not shown): as above
T2 sequence (Q00959 23-1464, other chains not shown): as above

In the case of O=C(NNC(=O)c1ccc(CNS(=O)(=O)c2ccc(F)c(Cl)c2)cc1)c1ccccc1 [TCN-201], the IC50 [1] is reported as 360 ± 20 nM, the IC50 [2] is reported as 370 ± 30 nM and the IC50 [3] is reported as 1350 ± 130 nM.

N[C@@H](CCC(=O)O)C(=O)O [glutamate] was tested, and the “Brief glutamate activation (5 ms) / τweighted” value [4] was 274 ± 24 ms, the “Brief glutamate activation (5 ms) / τweighted” value [5] was 33 ± 2 ms and the “Brief glutamate activation (5 ms) / τweighted” value [6] was 314 ± 13 ms. For the same compound, the “Brief glutamate activation (5 ms) / τweighted” value [7] was 57 ± 4 ms and the “Brief glutamate activation (5 ms) / τweighted” value [8] was 32 ± 1 ms.
